The values below come from ChEMBL document CHEMBL4513216, “Probing the Open Global Health Chemical Diversity Library for Multistage-Active Starting Points for Next-Generation Antimalarials” (ACS Infect Dis, 2020).

The data set is described as follows: Toxicity liver stage against HepG2, at 10uM. Set-up: test concentration 10 uM, cell line HepG2-A16-CD81EGFP. The note with it: human, HepG2-A16-CD81EGFP cells; read-out: INHIBITION
Format: cell-based. In outline:
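Uninfected HepG2-A16-CD81EGFP cells, 3 × 10^3 per well, 1536-well, plated on prespotted compound at 10 μM final, parasite-free screening media added to match infected plates; puromycin 10 μM positive, DMSO 0.5% negative; run in parallel with 48 h PbLuc assay at 37 °C, 5% CO2; viability by CellTiter-Glo luminescence, normalized to controls.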
Take `CC(=O)N1CC[C@H](c2nc3cc(F)ccc3o2)C1`: the cytotoxicity at 10 µM was 0.835%.

For `CC(=O)N(C)CC(=O)Nc1cnc(-n2ccnc2)nc1`, the cytotoxicity at 10 µM was -9.69%.

Consider `O=C(Cn1c(=O)oc2ccccc21)NCC1(O)CCc2ccccc2C1` (centres undefined), for which the cytotoxicity at 10 µM is 5.37%.

Turning to `c1ccc(CN2CCN3C[C@H](Oc4cccnc4)C[C@H]3C2)nc1`, the cytotoxicity at 10 µM turned out to be 6.59%.

Take `CC(C)Nc1ccc2nc(C3CCNCC3)nn2c1`: the cytotoxicity at 10 µM was -6.75%.

On to `COCC(=O)N1CCC2(CC1)CC(c1cnn(C)c1)C(=O)N2` (centres undefined), for which the cytotoxicity at 10 µM turned out to be 7.25%.

In the case of `COCc1nc2nc(O)c3c(n2n1)NC(=O)CC3c1ccc(SC)cc1` (centres undefined), the cytotoxicity at 10 µM stood at 1.22%.

In the case of `Cc1ccnn1CCNC(=O)C1CCN(S(=O)(=O)c2ccc(F)cc2)C1` (centres undefined), the cytotoxicity at 10 µM is -32%.

In the case of `Cc1noc2nc(C3CCCN(Cc4cccnc4)C3)cc(C(F)F)c12` (centres undefined), the cytotoxicity at 10 µM was -30.3%.

Consider `Cc1cc(-c2cnc(NC3CCCC3)nc2-c2ccoc2)on1`, for which the cytotoxicity at 10 µM is -20.9%.

For the compound `Cc1ccc([C@]2(O)CC[C@H]3CN(Cc4cccnc4)C[C@H]32)nc1`, the cytotoxicity at 10 µM was -12.6%.

Take `COc1ccc(OC)c(CN2CCC(c3cc(O)nc(C)n3)C2)c1` (centres undefined): the cytotoxicity at 10 µM was -15%.

For `COCCCSc1ccc(NC(=O)Nc2cn[nH]c2)cc1`, the cytotoxicity at 10 µM was determined as 2.54%.

As for `CN1CCCN(C(=O)c2nc3c(o2)CN(S(C)(=O)=O)C3)CC1`, the cytotoxicity at 10 µM is -117%.

As to `CCOc1ncnc2c1CCN(S(=O)(=O)c1ccccc1)CC2`, the cytotoxicity at 10 µM is -110%.

For `CCOCC1CN(S(=O)(=O)CC)Cc2nn(C)cc21` (centres undefined), the cytotoxicity at 10 µM was -111%.

Consider `CC(=O)Nc1nc2c(s1)C1(CCCC1)Nc1ccccc1S2`, for which the cytotoxicity at 10 µM is -9.99%.

Take `CN1CCCN(c2nccc(-c3c[nH]c4ccc(Br)cc34)n2)CC1`: the cytotoxicity at 10 µM is -9.99%.

Consider `CCOc1ccc(-c2ccnc(COc3ccccc3)n2)cc1C(=O)O`, for which the cytotoxicity at 10 µM was -1.84%.

As for `Cc1nc2cc(NC(=O)Cn3ncc(N4CCCC4)cc3=O)ccc2s1`, the cytotoxicity at 10 µM came to 2.01%.

For `CO[C@H]1C[C@@H](O)C12CCN(Cc1nc(C(F)(F)F)no1)CC2`, the cytotoxicity at 10 µM was -4.7%.

`COCc1noc(Cn2c(C)cc(C(F)(F)F)cc2=O)n1`: the cytotoxicity at 10 µM came out at 2.65%.

As to `COCCCN1CC2(CCN(Cc3cc(C(C)C)no3)CC2)CC1=O`, the cytotoxicity at 10 µM was -3.79%.

With `CCCN(Cc1nccn1C)C(=O)c1cnn[nH]1`, the cytotoxicity at 10 µM is -1.21%.

In the case of `Cc1cccc2cc(C(=O)N3CCN(S(=O)(=O)N(C)C)CC3)n(C)c12`, the cytotoxicity at 10 µM was found to be 7.39%.

For the compound `COc1ccccc1Oc1ncccc1CNC(=O)C1COC(=O)N1` (centres undefined), the cytotoxicity at 10 µM is -6.01%.

As to `Cc1nn(C)cc1CNCc1ccc(N(C)C)cc1`, the cytotoxicity at 10 µM is -11.9%.

Turning to `COc1cccc(S(=O)(=O)CCNC2CCc3ncnn3C2)c1` (centres undefined), the cytotoxicity at 10 µM turned out to be 2.53%.

Take `CCn1cc(CN2CCCN(C(=O)c3ccoc3)CC2)cn1`: the cytotoxicity at 10 µM was -18.8%.

As for `Cc1cnn(CC2CCCN2Cc2nccn2C)c1` (centres undefined), the cytotoxicity at 10 µM turned out to be 3.54%.

`O=C(NCC(O)CN1CCc2ccccc2C1)Nc1cccnc1` (centres undefined): the cytotoxicity at 10 µM came out at 3.2%.

With `CC(C)c1nc(C2CCCN(C(=O)c3ccc4[nH]cnc4c3)C2)no1` (centres undefined), the cytotoxicity at 10 µM is -3.87%.

`CCOc1ccc(CC(CNC(=O)c2ccoc2)C(N)=O)cc1` (centres undefined): the cytotoxicity at 10 µM worked out at 5.37%.

On to `Cc1noc(C2CCCN(C(=O)c3ccc(Br)cc3F)C2)n1` (centres undefined), for which the cytotoxicity at 10 µM was -8.06%.

Consider `CN(C)CCN1CCC2(CC1)CN(Cc1cccnc1)C(=O)CO2`, for which the cytotoxicity at 10 µM is -106%.

Take `CS(=O)(=O)NCc1cnc2n1CCN(Cc1ccccn1)CC2`: the cytotoxicity at 10 µM was determined as 8.85%.

Take `Cc1nc(CN2Cc3nccn3CC(COCC3CC3)C2)cs1` (centres undefined): the cytotoxicity at 10 µM amounted to 11.3%.

Regarding `CC(C)N1CCOCC2(CN(Cc3cccs3)CCO2)C1` (centres undefined), the cytotoxicity at 10 µM was 3.71%.

As to `Cc1noc(C)c1CN1C[C@H]2CN(Cc3cccc(F)c3)C[C@H]2C1`, the cytotoxicity at 10 µM is -114%.
